Common to all, as to format: functional
In experiment [1] the test system is Saccharomyces cerevisiae. Briefly: Antifungal activity against Saccharomyces cerevisiae MTCC 36 assessed as zone of inhibition at 150 ug by agar well diffusion method. Particulars: read-out: IZ. An outline of the steps: (§1)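 Agar well diffusion on potato dextrose agar. Plates were spread with 0.5 mL of a week-old culture of the test organism, and 6 mm wells were cut with a cork borer. Compounds were dissolved in DMSO at different concentrations and added to the wells, with controls included. Plates were held at 27 °C for 48 h, and inhibition zone diameters were read in mm. Three to four replicates per treatment.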

In experiment [2] the test system is Diutina rugosa. Briefly: Antifungal activity against Candida rugosa NCIM 3462 assessed as zone of inhibition at 100 ug by agar well diffusion method. The note with it: read-out: IZ. Summed up: as §1
The test system of experiment [3] is Rhizopus arrhizus. The experiment can be described thus: Antifungal activity against Rhizopus oryzae MTCC 262 assessed as zone of inhibition at 100 ug by agar well diffusion method. Particulars: read-out: IZ. An outline of the steps: as §1
Background: A growth-free zone around the sample is the usual read-out of agar diffusion tests.

The subject of the next experiment is Bacillus subtilis. Briefly: Antibacterial activity against Bacillus subtilis MTCC 441 by broth dilution method. Summed up:
(§2)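 MIC determined by broth dilution following NCCL standards. Penicillin and streptomycin were tested in parallel under identical conditions.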

In another experiment the test system is Staphylococcus aureus. Briefly: Antibacterial activity against Staphylococcus aureus MTCC 96 by broth dilution method. Summed up: as §2
In general terms: In broth dilution the organism is exposed to a series of concentrations in liquid medium.

The next experiment concerns Pseudomonas aeruginosa. The experiment can be described thus: Antibacterial activity against Pseudomonas aeruginosa MTCC 741 by broth dilution method. Summed up:
as §2

Experiment [4] deals with Candida albicans. The experiment can be described thus: Antifungal activity against Candida albicans MTCC 227 assessed as zone of inhibition at 100 ug by agar well diffusion method. The note with it: read-out: IZ. Summed up:
as §1

The next experiment concerns Klebsiella pneumoniae. The experiment can be described thus: Antibacterial activity against Klebsiella pneumoniae MTCC 618 by broth dilution method. Summed up: as §2
Experiment [5] concerns Saccharomyces cerevisiae. Briefly: Antifungal activity against Saccharomyces cerevisiae MTCC 36 assessed as zone of inhibition at 100 ug by agar well diffusion method. Particulars: read-out: IZ. Summed up:
as §1

In experiment [6] the test system is Aspergillus niger. Briefly: Antifungal activity against Aspergillus niger MTCC 282 assessed as zone of inhibition at 150 ug by agar well diffusion method. Particulars: read-out: IZ. Summed up: as §1
Experiment [7] deals with Candida albicans. The experiment can be described thus: Antifungal activity against Candida albicans MTCC 227 assessed as zone of inhibition at 150 ug by agar well diffusion method. Particulars: read-out: IZ. Summed up:
as §1

The subject of experiment [8] is Diutina rugosa. The experiment can be described thus: Antifungal activity against Candida rugosa NCIM 3462 assessed as zone of inhibition at 150 ug by agar well diffusion method. The note with it: read-out: IZ. Summed up:
as §1

Experiment [9] deals with Staphylococcus epidermidis. Briefly: Antibacterial activity against Staphylococcus epidermidis MTCC 2639 by broth dilution method. An outline of the steps: as §2
A further experiment deals with Escherichia coli. Briefly: Antibacterial activity against Escherichia coli MTCC 443 by broth dilution method. An outline of the steps:
as §2

Experiment [10] concerns Aspergillus niger. The experiment can be described thus: Antifungal activity against Aspergillus niger MTCC 282 assessed as zone of inhibition at 100 ug by agar well diffusion method. Particulars: read-out: IZ. Summed up: as §1
For experiment [11], the system named is Rhizopus arrhizus. Briefly: Antifungal activity against Rhizopus oryzae MTCC 262 assessed as zone of inhibition at 150 ug by agar well diffusion method. The note with it: read-out: IZ. Summed up: as §1

≈ marks a conversion by molar mass, not a printed value.

With `Cc1[nH]c2ccccc2c1C(c1ccc2ccccc2c1)c1oc(CO)cc(=O)c1O` (centres undefined), the zone of inhibition at 150 µg/disc with Saccharomyces cerevisiae [1], in the experiment on Aspergillus niger [6], in the experiment with Candida albicans [7], in the experiment on Diutina rugosa [8] and in the experiment with Rhizopus arrhizus [11] was 0 mm in each case. Moreover, the zone of inhibition at 100 µg/disc in the experiment with Diutina rugosa [2], with Rhizopus arrhizus [3], in the experiment with Candida albicans [4], with Saccharomyces cerevisiae [5] and in the experiment with Aspergillus niger [10] was 0 mm in each case. The MIC (against Bacillus subtilis; with Staphylococcus aureus; with Pseudomonas aeruginosa; in the experiment with Klebsiella pneumoniae; in experiment [9]; against Escherichia coli) was 150 mg/L (≈ 365 µM) each time.
Take `CN[C@@H]1[C@H](O[C@H]2[C@H](O[C@H]3[C@H](O)[C@@H](O)[C@H](N=C(N)N)[C@@H](O)[C@@H]3N=C(N)N)O[C@@H](C)[C@]2(O)C=O)O[C@@H](CO)[C@H](O)[C@H]1O` [STREPTOMYCIN]: the MIC against Bacillus subtilis worked out at 6.25 mg/L (≈ 10.7 µM); in the experiment on Staphylococcus aureus, 6.25 mg/L (≈ 10.7 µM); in the experiment with Pseudomonas aeruginosa it was 1.56 mg/L (≈ 2.69 µM); in the experiment on Klebsiella pneumoniae, 3.12 mg/L (≈ 5.37 µM); in [9], 3.12 mg/L (≈ 5.37 µM); in the experiment on Escherichia coli, 6.25 mg/L (≈ 10.7 µM).
Regarding `COc1ccc(C(c2oc(CO)cc(=O)c2O)c2c[nH]c3ccccc23)cc1` (centres undefined), the zone of inhibition at 150 µg/disc with Saccharomyces cerevisiae [1] came out at 0 mm; with Aspergillus niger [6], 0 mm; in the experiment with Candida albicans [7], 0 mm; in the experiment with Diutina rugosa [8], 9 mm; in the experiment with Rhizopus arrhizus [11], 0 mm. Moreover, the zone of inhibition at 100 µg/disc amounted to 6 mm in the experiment on Diutina rugosa [2]; 0 mm in the experiment on Rhizopus arrhizus [3]; 0 mm in the experiment on Candida albicans [4]; 0 mm in the experiment with Saccharomyces cerevisiae [5]; 0 mm in the experiment on Aspergillus niger [10]. The MIC against Bacillus subtilis stood at 150 mg/L (≈ 397 µM); against Staphylococcus aureus, 37.5 mg/L (≈ 99.4 µM); in the experiment on Pseudomonas aeruginosa it was 75 mg/L (≈ 199 µM); with Klebsiella pneumoniae it was 75 mg/L (≈ 199 µM); in [9] it was 18.8 mg/L (≈ 49.7 µM); against Escherichia coli, 150 mg/L (≈ 397 µM).
As to `COc1ccc(C(c2oc(CO)cc(=O)c2O)c2c(-c3ccccc3)[nH]c3ccccc23)cc1` (centres undefined), the zone of inhibition at 150 µg/disc in the experiment with Saccharomyces cerevisiae [1] came out at 14 mm; in the experiment on Aspergillus niger [6], 14 mm; in the experiment with Candida albicans [7], 12 mm; with Diutina rugosa [8], 14 mm; in the experiment with Rhizopus arrhizus [11], 0 mm. The zone of inhibition at 100 µg/disc in the experiment with Diutina rugosa [2] was 10 mm; with Rhizopus arrhizus [3] it was 0 mm; in the experiment with Candida albicans [4], 9 mm; in the experiment with Saccharomyces cerevisiae [5], 9 mm; in the experiment with Aspergillus niger [10], 10 mm. Besides, the MIC against Bacillus subtilis came to 150 mg/L (≈ 331 µM); with Staphylococcus aureus, 37.5 mg/L (≈ 82.7 µM); in the experiment with Pseudomonas aeruginosa, 75 mg/L (≈ 165 µM); against Klebsiella pneumoniae, 150 mg/L (≈ 331 µM); in experiment [9] it was 150 mg/L (≈ 331 µM); with Escherichia coli, 75 mg/L (≈ 165 µM).
On to `Cc1[nH]c2ccccc2c1C(c1cccc(Oc2ccccc2)c1)c1oc(CO)cc(=O)c1O` (centres undefined), for which the zone of inhibition at 150 µg/disc in the experiment on Saccharomyces cerevisiae [1] stood at 14 mm; in the experiment with Aspergillus niger [6], 14 mm; with Candida albicans [7], 14 mm; with Diutina rugosa [8], 16 mm; in the experiment with Rhizopus arrhizus [11] it was 0 mm. In addition, the zone of inhibition at 100 µg/disc was 11 mm in the experiment with Diutina rugosa [2]; 0 mm in the experiment on Rhizopus arrhizus [3]; 9 mm in the experiment on Candida albicans [4]; 10 mm in the experiment on Saccharomyces cerevisiae [5]; 9 mm in the experiment with Aspergillus niger [10]. Besides, the MIC was determined as 150 mg/L (≈ 331 µM) against Bacillus subtilis; 18.8 mg/L (≈ 41.3 µM) against Staphylococcus aureus; 75 mg/L (≈ 165 µM) in the experiment with Pseudomonas aeruginosa; 75 mg/L (≈ 165 µM) against Klebsiella pneumoniae; 150 mg/L (≈ 331 µM) in experiment [9]; 75 mg/L (≈ 165 µM) in the experiment with Escherichia coli.
With `CC1(C)S[C@@H]2[C@H](NC(=O)Cc3ccccc3)C(=O)N2[C@H]1C(=O)O` [PENICILLIN G], the MIC against Bacillus subtilis was 1.56 mg/L (≈ 4.67 µM); against Staphylococcus aureus, 1.56 mg/L (≈ 4.67 µM); in the experiment on Pseudomonas aeruginosa, 12.5 mg/L (≈ 37.4 µM); with Klebsiella pneumoniae, 6.25 mg/L (≈ 18.7 µM); in experiment [9], 3.12 mg/L (≈ 9.35 µM); in the experiment with Escherichia coli it was 12.5 mg/L (≈ 37.4 µM).
`COc1ccc(C(c2oc(CO)cc(=O)c2O)c2c[nH]c3ccc(Cl)cc23)cc1` (centres undefined): the zone of inhibition at 150 µg/disc turned out to be 21 mm in the experiment with Saccharomyces cerevisiae [1]; 20 mm in the experiment on Aspergillus niger [6]; 16 mm with Candida albicans [7]; 0 mm in the experiment on Diutina rugosa [8]; 0 mm with Rhizopus arrhizus [11]. In addition, the zone of inhibition at 100 µg/disc in the experiment with Diutina rugosa [2] came out at 0 mm; with Rhizopus arrhizus [3] it was 0 mm; in the experiment with Candida albicans [4] it was 11 mm; with Saccharomyces cerevisiae [5] it was 16 mm; with Aspergillus niger [10] it was 14 mm. The MIC came to 150 mg/L (≈ 364 µM) with Bacillus subtilis; 2.34 mg/L (≈ 5.68 µM) against Staphylococcus aureus; 4.68 mg/L (≈ 11.4 µM) against Pseudomonas aeruginosa; 18.8 mg/L (≈ 45.5 µM) against Klebsiella pneumoniae; 150 mg/L (≈ 364 µM) in [9]; 4.68 mg/L (≈ 11.4 µM) in the experiment on Escherichia coli.
For the compound `C[C@@H]1[C@H](O)[C@@H](C)/C=C/C=C/C=C/C=C/C=C/C=C/C=C/[C@H](O[C@@H]2O[C@H](C)[C@@H](O)[C@H](N)[C@@H]2O)C[C@@H]2O[C@](O)(C[C@@H](O)C[C@@H](O)[C@H](O)CC[C@@H](O)C[C@@H](O)CC(=O)O[C@H]1C)C[C@H](O)[C@H]2C(=O)O` [AMPHOTERICIN B], the zone of inhibition at 100 µg/disc in the experiment on Diutina rugosa [2] was found to be 22 mm; with Rhizopus arrhizus [3] it was 24 mm; with Candida albicans [4] it was 23.5 mm; in the experiment on Saccharomyces cerevisiae [5], 22 mm; with Aspergillus niger [10], 25 mm.
With `COc1ccc(C(c2oc(CO)cc(=O)c2O)c2c[nH]c3ccc(Br)cc23)cc1` (centres undefined), the zone of inhibition at 150 µg/disc worked out at 16 mm in the experiment with Saccharomyces cerevisiae [1]; 18 mm in the experiment with Aspergillus niger [6]; 18 mm in the experiment on Candida albicans [7]; 19 mm with Diutina rugosa [8]; 0 mm in the experiment on Rhizopus arrhizus [11]. Further, the zone of inhibition at 100 µg/disc in the experiment on Diutina rugosa [2] came out at 13 mm; in the experiment with Rhizopus arrhizus [3] it was 0 mm; in the experiment on Candida albicans [4] it was 13 mm; in the experiment on Saccharomyces cerevisiae [5], 10 mm; with Aspergillus niger [10], 12 mm. Further, the MIC against Bacillus subtilis turned out to be 150 mg/L (≈ 329 µM); against Staphylococcus aureus, 18.8 mg/L (≈ 41.1 µM); in the experiment with Pseudomonas aeruginosa, 37.5 mg/L (≈ 82.2 µM); against Klebsiella pneumoniae, 75 mg/L (≈ 164 µM); in [9], 18.8 mg/L (≈ 41.1 µM); in the experiment with Escherichia coli it was 37.5 mg/L (≈ 82.2 µM).
With `CCC(c1oc(CO)cc(=O)c1O)c1c(-c2ccccc2)[nH]c2ccccc12` (centres undefined), the zone of inhibition at 150 µg/disc worked out at 20 mm in the experiment with Saccharomyces cerevisiae [1]; 0 mm in the experiment with Aspergillus niger [6]; 0 mm with Candida albicans [7]; 0 mm with Diutina rugosa [8]; 0 mm with Rhizopus arrhizus [11]. The zone of inhibition at 100 µg/disc worked out at 0 mm with Diutina rugosa [2]; 0 mm in the experiment on Rhizopus arrhizus [3]; 0 mm in the experiment on Candida albicans [4]; 14 mm in the experiment on Saccharomyces cerevisiae [5]; 0 mm in the experiment with Aspergillus niger [10]. Further, the minimal inhibitory concentration (MIC) in the experiment with Bacillus subtilis stood at 18.8 mg/L (≈ 49.9 µM); against Staphylococcus aureus, 9.38 mg/L (≈ 25 µM); against Pseudomonas aeruginosa, 37.5 mg/L (≈ 99.9 µM); in the experiment on Klebsiella pneumoniae it was 75 mg/L (≈ 200 µM); in experiment [9], 18.8 mg/L (≈ 49.9 µM); against Escherichia coli it was 9.38 mg/L (≈ 25 µM).

In general, MIC refers to the least concentration at which growth counts as inhibited.

Values taken from ChEMBL document CHEMBL1287779, “Indium(III) chloride catalyzed three-component coupling reaction: a novel synthesis of 2-substituted aryl(indolyl)kojic acid derivatives as potent antifungal and antibacterial agents” (2010).
